Values after ≈ are worked out from the molar mass of the structure shown.
Experiments:
[1] = test system: HIV-1RF; assay: Inhibition of cell to cell virus transmission assay; format: cell-based
[2] = test system: HIV-1ZA/97/009; assay: Anti-HIV assay in fresh human PBMCs; format: cell-based
[3] = test system: HIV-1IIIB; assay: Cytopathic effects; format: cell-based
[4] = In vitro release study from IVR segments with release modelling; format: physicochemical
[5] = Chemical stability of the analogues in aqueous solution at pH 4.0 and 5.0; format: physicochemical
Procedure, shortened: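 Test compound prepared as 50 µM stock solutions in 10 mM acetate buffer (pH 4.0 and 5.0) and held at 40°C/75% RH. Aliquots were taken at 0, 1, 2 and 4 weeks; time-zero samples (n=3) were stored at −80°C. Drug content was measured by HPLC with norethindrone internal standard (LOQ 18.0 pmol). k = −2.303 × slope of a linear regression of log concentration vs time (first order).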

[6] = Determination of aqueous solubility; format: physicochemical; conditions: DDI water, 37°C
Procedure, shortened: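 Saturated solution of test compound in 18 MΩ DDI water, shaken at 250 rpm at 37°C. Aliquots at time zero, 24 h and 48 h were filtered through 0.2 µm nylon and stored at −80°C before analysis.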

Cc1cc(C)cc(C(=O)c2c(C(C)C)c(=O)[nH]c(=O)n2CC2CC2)c1 [IQP-0528, 1-cyclopropylmethyl-6-(3,5-dimethyl-benzoyl)-5-isopropyl-1H-pyrimidine-2,4-dione]
EC95 ([1]; HIV-1RF Cell to Cell Transmission): 85 nM | EC50 ([1]; Human immunodeficiency virus 1): 6 nM | EC50 ([2]; Human immunodeficiency virus 1, PBMC, in Homo sapiens): 6 nM | EC95 ([2]; PBMCs/HIV-1ZA/97/009): 19 nM | EC95 ([3]; CEM-SS/HIV-1IIIB): 8 nM | EC50 ([3]; Human immunodeficiency virus 1, CEM-SS): 2 nM | diffusivity ([4]; IQP-0528 single agent IVR): 3.9 ± 0.4 × 10^−10 cm^2/s | release of IQP-0528 relative to SAMT-10 by mass ([4]; combination IVR): ~3.5 times | diffusivity ([4]; combination IVR, in presence of 8% SAMT-10): 2.8 ± 0.8 × 10^−10 cm^2/s | decrease of diffusivity in the presence of 8% SAMT-10 ([4]; combination vs single agent IVR): 27% | cumulative release ([4]; from combination IVR, 30 days, scaled to full IVR): 86 ± 13 mg/IVR

NC(=O)CCNC(=O)c1ccccc1SC(=O)c1ccccc1 [SAMT-08]
concentration remaining in aqueous solution ([5]; pH 4.0, 40°C/75% RH, 0 weeks): 46.5 ± 0.1 µM | concentration remaining in aqueous solution ([5]; pH 4.0, 40°C/75% RH, 1 week): 40.9 ± 0.1 µM | concentration remaining in aqueous solution ([5]; pH 4.0, 40°C/75% RH, 2 weeks): 35.1 ± 0.5 µM | concentration remaining in aqueous solution ([5]; pH 4.0, 40°C/75% RH, 4 weeks, ND = Not Detected): 26.8 ± 0.2 µM | Degradation rate constant (k) ([5]; pH 4.0, first order): 2.3 10^−7 sec^−1 | concentration remaining in aqueous solution ([5]; pH 5.0, 40°C/75% RH, 0 weeks): 68.6 ± 0.2 µM | concentration remaining in aqueous solution ([5]; pH 5.0, 40°C/75% RH, 1 week): 57.3 ± 0.6 µM | concentration remaining in aqueous solution ([5]; pH 5.0, 40°C/75% RH, 2 weeks): 49.0 ± 1.8 µM | concentration remaining in aqueous solution ([5]; pH 5.0, 40°C/75% RH, 4 weeks, ND = Not Detected): 36 ± 1.43 µM | Degradation rate constant (k) ([5]; pH 5.0, first order): 2.3 10^−7 sec^−1 | water solubility [6]: 2377.6 ± 27.8 µM (≈ 781 µg/mL)

Source: article PMC4822498 (Journal of pharmaceutical sciences, 2015)
